Source: PubChem
Rows were chosen to be rich in hits. Some 4.6% of all compounds tested hit in one or more screens of this group.
TAAR1 antag: antagonists of human TAAR1. Q96RJ0. CHO RD-HGA16 TAAR1, Fluo-8 calcium fluorescence, antagonist. inhibition, % at 3 µM. 360,000 tested, 1.5% active. AID 624466;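 active means inhibition above a per-plate cutoff, the mean inhibition of test compounds on that plate plus 3 SD, cut at about 49% in these data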;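 further: 0% = DMSO plus EC80 beta-PEA response and 100% = DMSO alone without agonist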
Target sequence (Q96RJ0 whole entry, looked up): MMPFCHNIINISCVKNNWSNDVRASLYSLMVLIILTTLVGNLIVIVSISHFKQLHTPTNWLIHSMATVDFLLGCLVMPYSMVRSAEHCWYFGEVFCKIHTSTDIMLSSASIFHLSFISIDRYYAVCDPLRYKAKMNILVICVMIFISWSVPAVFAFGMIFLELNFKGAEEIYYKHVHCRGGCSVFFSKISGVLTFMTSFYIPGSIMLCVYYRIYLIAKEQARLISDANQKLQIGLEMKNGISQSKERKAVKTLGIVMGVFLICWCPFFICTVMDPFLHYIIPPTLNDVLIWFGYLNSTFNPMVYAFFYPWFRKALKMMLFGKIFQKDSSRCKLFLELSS
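Test system: hTAAR1-expressing CHO RD-HGA16 cells, Gα16-coupled; Probe or stimulus: EC80 β-phenethylamine stimulus; Compound dosing: single nominal final test compound concentration of 3 µM; Timing: 140 s kinetic read after compound, 140 s after agonist; Signal: Fluo-8 calcium-sensitive fluorescence; Measure: % inhibition of agonist calcium response; Controls: DMSO and EC80 PEA controls.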
OX1R antag-1: human HCRTR1 antagonism. O43613. CHO/OX1R cells, Fluo-8 calcium fluorescence, orexin A. inhibition, % at 5 µM. 330,000 tested, 0.43% active;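 active means inhibition above its plate's threshold, mean inhibition of all tested compounds on the plate plus 3 SD, cut at about 37% in these data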;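 further: 0% = orexin A challenge wells and 100% = SB-334867-A antagonist wells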
TAAR1 ag: human TAAR1 agonism | activation, % at 3 µM | CHO RD-HGA16 TAAR1, Fluo-8 calcium fluorescence; vehicle wells 0%, saturating PEA agonist 100% | Q96RJ0 | AID 624467 | 360,000 tested, 0.99% active;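 active means activation above the mean activation of all test compounds in the run plus 3 SD, cut at about 38% in these data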
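Benchmarks: low control DMSO, high control PEA (EC100); System: CHO RD-HGA16 cells carrying human TAAR1 plus Gα16; Detection: Fluo-8 fluorescence, 5 s baseline then 140 s kinetic read; Schedule: 17-24 h plating, Fluo-8 75 min 37 °C, 30 min RT; Read-out basis: % activation from peak over basal fluorescence ratio, DMSO-to-PEA scaled.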
OX1R antag-2: blocks the human orexin 1 receptor; O43613; OX1R-expressing cells, FRET antagonist read-out; inhibition, % at 6.6 µM; 330,000 tested, 1.8% active; in the data active means inhibition mostly above about 38%, no sharp cut-off; inactive means mostly below about 40%;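 further: 0% = agonist challenge alone and 100% = reference antagonist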
CHO parental Ca: counter-screen: ATP calcium response change in parental CHO cells; inhibition, % at 5.6 µM; 330,000 tested, 0.63% active; parental CHO-K1, ATP-induced calcium, Fluo-8 fluorescence;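 active means inhibition above that plate's mean sample inhibition plus 3 SD, cut at about 26% in these data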;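 further: 0% = ATP-challenged DMSO wells and 100% = DMSO wells without ATP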
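Assay system: parental CHO cells; Read-out basis: percent inhibition of ATP-evoked calcium rise, normalized to controls; Benchmarks: ATP and no-ATP DMSO wells; Compound dosing: single nominal dose of 5.6 µM per compound; Signal: Fluo-8 calcium dye fluorescence; Also added: ATP as calcium-mobilizing challenge; Repeats: singlicate.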
GPR7 antag: human neuropeptides B/W receptor 1 antagonism. inhibition, % at 4.4 µM. 290,000 tested, 1.1% active. GPR7-expressing cells, fluorescence antagonist assay; in the data active means inhibition above about 16%, passing the limit was not always enough;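 further: cells stimulated with the agonist NPW; 0% = agonist with vehicle and 100% = vehicle without agonist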
Starred values were filed as active, the others as inactive.

What do the screens show for `CC(NS(=O)(=O)OCC(Cl)(Cl)Cl)c1ccc(C(C)(C)C)cc1` (stereo unspecified)?
TAAR1 antag: 52*; OX1R antag-1: 42; TAAR1 ag: 9; OX1R antag-2: 50; CHO parental Ca: 64*; GPR7 antag: -9

Results for COc1ccc(N(CC(=O)NC2CCCCCC2)S(=O)(=O)c2ccccc2)cc1Cl ?
TAAR1 antag: -6; OX1R antag-1: -13; TAAR1 ag: -2; OX1R antag-2: 26; CHO parental Ca: -13; GPR7 antag: 3

Results for CC1OC(C2CCCCC2)Cc2[nH]c(=S)[nH]c(=O)c21 (stereo unspecified) ?
TAAR1 antag: -14; TAAR1 ag: 0

Results for COc1ccc(-c2cn3cc(Cl)ccc3n2)cc1OC ?
TAAR1 antag: -26; OX1R antag-1: 19; TAAR1 ag: -4; OX1R antag-2: 45*; CHO parental Ca: -19; GPR7 antag: -4

How did CC1(C(=O)NS(C)(=O)=O)CCN1C(=O)Cc1ccc(-c2ccccc2)cc1 (stereo unspecified) do in these assays?
TAAR1 antag: 7; TAAR1 ag: 0

Results for COc1ccc(NC(=O)CCNC(=O)c2ccc([N+](=O)[O-])cc2)cc1S(=O)(=O)N1CCCCC1 ?
TAAR1 antag: -34; TAAR1 ag: 0

Results for CCN(Cc1ccccc1)C(=O)c1cc2c(=O)oc3ccc(C)cc3c2s1 ?
TAAR1 antag: 83*; OX1R antag-1: -55; TAAR1 ag: 2; OX1R antag-2: 19; CHO parental Ca: -11; GPR7 antag: -13

Results for O=C(Nc1cc(=O)c2ccccc2o1)N1CCCCC1 ?
TAAR1 antag: 31; OX1R antag-1: -13; TAAR1 ag: 13; OX1R antag-2: 2; CHO parental Ca: -21; GPR7 antag: -7

What do the screens show for `O=C(Nc1ccc(Cl)cc1)N1CCC(c2nc(-c3ccccc3Cl)no2)CC1`?
TAAR1 antag: 32; OX1R antag-1: 32; TAAR1 ag: 11; OX1R antag-2: 45; CHO parental Ca: 37*; GPR7 antag: 1

How did Cc1ccc(S(=O)(=O)N2[C@@H](Cc3ccccc3)CO[C@H]2CC(=O)c2cccc3ccccc23)cc1 do in these assays?
TAAR1 antag: -1; TAAR1 ag: 0

Results for CCCOC(=O)c1ccc(NC(=O)c2ccccc2OC)cc1 ?
TAAR1 antag: 0; OX1R antag-1: 11; TAAR1 ag: 0; OX1R antag-2: 76*; CHO parental Ca: -11; GPR7 antag: -5

What do the screens show for `COc1ccccc1-c1nc(-c2ccc(Br)o2)no1`?
TAAR1 antag: -24; OX1R antag-1: -25; TAAR1 ag: -2; OX1R antag-2: 55*; CHO parental Ca: -15; GPR7 antag: -11

Results for O=C(CSc1nccn1-c1ccc(F)cc1)Nc1ccc2c(c1)OCO2 ?
TAAR1 antag: -2; OX1R antag-1: -10; TAAR1 ag: 0; OX1R antag-2: 35; CHO parental Ca: -11; GPR7 antag: 7

What do the screens show for `COCCn1c(N)c(C(=O)NCC2CCCO2)c2nc3ccccc3nc21` (stereo unspecified)?
TAAR1 antag: 49*; OX1R antag-1: -18; TAAR1 ag: 15; OX1R antag-2: 38; CHO parental Ca: -17; GPR7 antag: 3

How did COc1ccccc1NC(=O)N(C)C[C@@H]1OCc2cnnn2CCCC(=O)N([C@H](C)CO)C[C@H]1C do in these assays?
TAAR1 antag: -23; TAAR1 ag: 0

Results for COc1ccc(N(CC(=O)NCCC2=CCCCC2)S(=O)(=O)c2ccccc2)c(OC)c1 ?
TAAR1 antag: 6; OX1R antag-1: -31; TAAR1 ag: -2; OX1R antag-2: 62*; CHO parental Ca: -37; GPR7 antag: 17

How did OCC[C@@H]1C[C@H](O)[C@@H](O)[C@@]2(OCCCc3cc(C(F)(F)F)ccc32)O1 do in these assays?
TAAR1 antag: -12; TAAR1 ag: 7

Results for Cc1cc(SCC(N)=O)nc(SCC(=O)c2ccccc2)n1 ?
TAAR1 antag: 4; OX1R antag-1: -16; TAAR1 ag: 1; OX1R antag-2: 28; CHO parental Ca: -7; GPR7 antag: 9

How did O=C(CSc1nc2ncccc2[nH]1)Nc1ccc2c(c1)OCO2 do in these assays?
TAAR1 antag: -24; OX1R antag-1: -14; TAAR1 ag: 2; OX1R antag-2: 4; CHO parental Ca: -10; GPR7 antag: 6
